Biological target in the first experiment: not listed separately
As to the kind of experiment: Inhibition of capsid in HBV infected in human HepG.2.2.15 cells assessed as reduction of HBV DNA incubated for 5 days by quantitative PCR analysis.
Take `CCOC(=O)C1=C(CN2CCOC[C@H]2C(=O)O)NC(c2nccs2)=N[C@H]1c1ccc(F)c(C#N)c1`: the EC50 was above 1000 nM.

On to `COC(=O)C1=C(CN2CCOC[C@H]2C(=O)O)NC(c2nccs2)=N[C@H]1c1ccc(Cl)c(F)c1`, for which the 50% effective concentration (EC50) worked out at 10 nM.

On to `CCOC(=O)C1=C(CN2CCOC[C@H]2C(=O)O)NC(c2nccs2)=N[C@H]1c1ccc(Br)c(F)c1`, for which the EC50 was 3 nM.

Consider `CCOC(=O)C1=C(CN2CCOC[C@H]2C(=O)O)NC(c2nccs2)=N[C@H]1c1ccc(F)cc1Cl`, for which the EC50 stood at 2 nM.

On to `CCOC(=O)C1=C(CN2CCOC[C@H]2C(=O)O)NC(c2nccs2)=N[C@H]1c1ccc(F)c(Br)c1`, for which the EC50 is above 1000 nM.

`COC(=O)C1=C(CN2CCOC[C@H]2C(=O)O)NC(c2nccs2)=N[C@H]1c1ccc(C)c(F)c1`: the EC50 was 28 nM.

Take `CCOC(=O)C1=C(CN2CCOC[C@H]2C(=O)O)NC(c2nccs2)=N[C@H]1c1ccc(F)c(F)c1`: the EC50 was found to be 11 nM.

As for `CCOC(=O)C1=C(CN2CCOC[C@H]2C(=O)O)NC(c2nccs2)=N[C@H]1c1ccc(F)c(Cl)c1`, the EC50 is above 1000 nM.

As to `COC(=O)C1=C(CN2CCOC[C@H]2C(=O)O)NC(c2nccs2)=N[C@H]1c1ccc(F)c(F)c1`, the concentration for a half-maximal effect (EC50) came to 46 nM.

The target of another experiment is Capsid protein (Hepatitis B virus, UniProt Q03732). The experiment can be described thus: Inhibition of capsid in HBV infected in human HepG.2.2.15 cells assessed as reduction of HBV DNA incubated for 5 days by quantitative PCR analysis. The method, boiled down: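 HepG2.2.15 cells (HepG2-derived, stably carrying the HBV genome; kept in DMEM-F12 with 10% FBS, penicillin/streptomycin, 0.5 mg/mL G418) seeded at 3 × 10^4 cells/well and incubated overnight at 37 °C. Compounds were serially half-log diluted in DMSO and added in medium at 0.5% final DMSO. HBV DNA was extracted and quantified by qPCR.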
Chain of Capsid protein (Q03732 whole entry): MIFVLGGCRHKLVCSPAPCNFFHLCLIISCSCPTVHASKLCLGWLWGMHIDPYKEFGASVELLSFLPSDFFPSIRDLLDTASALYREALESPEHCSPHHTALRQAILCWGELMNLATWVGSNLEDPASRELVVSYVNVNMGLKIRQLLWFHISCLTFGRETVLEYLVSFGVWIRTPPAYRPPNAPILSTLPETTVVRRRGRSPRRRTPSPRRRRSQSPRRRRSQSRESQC
On to `CCOC(=O)C1=C(CN2CC(F)(F)C[C@H]2C(=O)O)NC(c2nccs2)=N[C@H]1c1ccc(F)cc1Cl`, for which the EC50 is 10 nM.

For the compound `CCOC(=O)C1=C(CN2CCOC[C@H]2C(=O)O)NC(c2nccs2)=N[C@H]1c1cccc(F)c1`, the EC50 turned out to be 15 nM.

For the compound `CCOC(=O)C1=C(CN2CCOC[C@H]2C(=O)O)NC(c2nccs2)=N[C@H]1c1cc(F)c(F)c(F)c1`, the EC50 worked out at 18 nM.

`COC(=O)C1=C(CN2CC(F)(F)C[C@H]2C(=O)O)NC(c2nccs2)=N[C@H]1c1ccc(F)c(F)c1`: the EC50 stood at 22 nM.

On to `CCOC(=O)C1=C(CN2CCOC[C@H]2C(=O)O)NC(c2nccs2)=N[C@H]1c1ccc(C)c(F)c1`, for which the half-maximal effective concentration (EC50) worked out at 5 nM.

With `CCOC(=O)C1=C(CN2CCOC[C@H]2C(=O)O)NC(c2nccs2)=N[C@H]1c1ccc(Cl)c(F)c1`, the EC50 came to 2 nM.

Regarding `CCOC(=O)C1=C(CN2CCOC[C@H]2C(=O)O)NC(c2nccs2)=N[C@H]1c1ccc(F)cc1F`, the EC50 is 14 nM.

For `COC(=O)C1=C(CN2CC(F)(F)C[C@H]2C(=O)O)NC(c2nccs2)=N[C@H]1c1ccc(F)cc1Cl`, the EC50 worked out at 3 nM.

For the compound `CCOC(=O)C1=C(CN2CCOC[C@H]2C(=O)O)NC(c2nccs2)=N[C@H]1c1ccc(F)cc1`, the EC50 turned out to be 15 nM.

As to `COC(=O)C1=C(CN2CCOC[C@H]2C(=O)O)NC(c2nccs2)=N[C@H]1c1ccc(Br)c(F)c1`, the EC50 was 10 nM.

Take `CCOC(=O)C1=C(CN2CCOC[C@H]2C(=O)O)NC(c2nccs2)=N[C@H]1c1ccc(F)c(F)c1F`: the EC50 was determined as 5 nM.

Usually EC50 stands for the concentration giving half of the maximal effect.
